Assay results reported in ChEMBL document CHEMBL4270633, “Discovery of novel vinyl sulfone derivatives as anti-tumor agents with microtubule polymerization inhibitory and vascular disrupting activities” (Eur J Med Chem, 2018).
Active and inactive are the calls of the source. No cut-off for these calls is given here.

Key:
HepG2 = assay: Antiproliferative activity against human HepG2 cells after 72 hrs by MTT assay; type: functional, cell-based; details: HepG2, 72 h
Method in brief: (§1)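 Cells seeded and held 24 h at 37 °C, 5% CO2, then exposed to a concentration series in medium with 0.1% DMSO for 72 h. MTT (5 mg/mL in PBS) added for 4 h and OD read at 490 nm. IC50 taken from dose-response curves; mean ± SD of at least three independent experiments.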

K562 [1] = assay: Antiproliferative activity against human K562 cells after 72 hrs by MTT assay; type: functional, cell-based; details: K562, 72 h; method in brief: as §1
[2] = Inhibition of porcine brain tubulin polymerization after 30 mins by spectrophotometric method; design: species or system Sus scrofa
Method in brief: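 Purified tubulin (2 mg/mL) in PEM buffer (80 mM PIPES pH 6.9, 0.5 mM EGTA, 2 mM MgCl2, 15% glycerol), preincubated on ice with compound or DMSO vehicle, then GTP added. Absorbance at 340 nm followed at 37 °C for 30 min. IC50 derived from area under the polymerization curve.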

A549 = assay: Antiproliferative activity against human A549 cells after 72 hrs by MTT assay; type: functional, cell-based; details: A549, 72 h; method in brief: as §1
K562 [3] = assay: Antiproliferative activity against human K562 cells at 0.1 uM after 72 hrs by MTT assay relative to control; type: functional
K562 [4] = assay: Antiproliferative activity against human K562 cells at 1 uM after 72 hrs by MTT assay; type: functional, cell-based

SMILES	IC50 (HepG2)	IC50 (K562 [1])	IC50 [2]	IC50 (A549)	Activity (K562 [3])	Activity (K562 [4])
COc1ccc(/C=C/S(=O)(=O)c2cc(OC)c(OC)c(OC)c2)cc1O	0.267 µM	0.219 µM	8.23 µM	2.28 µM	35.3%	Active
COc1cc(S(=O)(=O)/C=C/c2ccc(N(C)C)cc2)cc(OC)c1OC					Active	Active
COc1cc(S(=O)(=O)/C=C/c2ccccc2)cc(OC)c1OC					Active	Active
COc1cc(S(=O)(=O)/C=C/c2ccc(O)c(O)c2)cc(OC)c1OC					inactive	Active
CO/C(=C\c1ccc(OC)c(O)c1)S(=O)(=O)c1cc(OC)c(OC)c(OC)c1	0.599 µM	0.19 µM		2.89 µM		
COc1ccc(/C=C/S(=O)(=O)c2cc(OC)c(OC)c(OC)c2)cc1					Active	Active

The next lines start with results.

IC50 (HepG2)	IC50 (K562 [1])	IC50 [2]	IC50 (A549)	SMILES	Activity (K562 [3])	Activity (K562 [4])
0.243 µM	0.183 µM	3.83 µM	1.2 µM	COc1ccc(/C=C(\Cl)[S+]([O-])c2cc(OC)c(OC)c(OC)c2)cc1O (stereo not given)		
0.71 µM	0.58 µM		2.73 µM	COc1ccc(/C=C(\C)S(=O)(=O)c2cc(OC)c(OC)c(OC)c2)cc1O		
> 1 µM	> 1 µM		> 5 µM	COc1ccc(/C=C(\Cl)S(=O)(=O)c2cc(OC)c(OC)c(OC)c2)cc1O		
0.102 µM	0.06 µM	3.69 µM	0.387 µM	COc1ccc(/C=C/C(=O)c2cc(OC)c(OC)c(OC)c2)cc1O		
> 1 µM	> 1 µM		> 5 µM	COc1ccc(/C=C(\C#N)[S+]([O-])c2cc(OC)c(OC)c(OC)c2)cc1O (stereo not given)		
> 1 µM	> 1 µM		> 5 µM	COc1ccc(/C=C(\C#N)S(=O)(=O)c2cc(OC)c(OC)c(OC)c2)cc1O		
0.591 µM	0.473 µM		1.31 µM	COc1ccc(/C=C(\F)S(=O)(=O)c2cc(OC)c(OC)c(OC)c2)cc1O		
